CHO parental Ca: ATP-evoked calcium signal inhibitors, parental CHO, primary screen, counter-screen for OX1R antagonist project, cell-based, fluorescence, Fluo-8 calcium dye; inhibition, % at 5.6 µM; AID 463079, 2010; parental CHO-K1, ATP-induced calcium, Fluo-8 fluorescence; hit rate 0.63% among 330,000;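 active = inhibition above that plate's mean sample inhibition plus 3 SD, cut at about 26% in these data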;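 also: 0% = ATP-challenged DMSO wells and 100% = DMSO wells without ATP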
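Test system: untransfected parental CHO cell line. Compound: one dose, 5.6 µM nominal. Detection: intracellular calcium via Fluo-8 no-wash fluorescent dye. Measure: % inhibition. Benchmarks: ATP-challenged DMSO wells low, unchallenged DMSO wells high.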
CHO-K1 Ca antag: M1 antagonist counterscreen hit in parental CHO-K1 cells. inhibition, % at 3 µM. hit rate 0.6% among 360,000. ATP-induced calcium, Fluo-8 fluorescence. AID 602250;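 active = inhibition above a per-plate cutoff, the plate's mean sample inhibition plus 3 SD, cut at about 24% in these data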;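 also: 0% = DMSO plus EC80 ATP and 100% = DMSO alone without ATP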
OX1R antag-1: antagonists of human orexin 1 receptor (OX1R). OX1R-expressing cells, FRET antagonist read-out. hit rate 1.8% among 330,000. inhibition, % at 6.6 µM. Orexin/Hypocretin receptor type 1 (Homo sapiens), O43613. AID 485270, 2010; in the data active = inhibition mostly above about 38%, no sharp cut-off; inactive = mostly below about 40%;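 also: 0% = agonist challenge alone and 100% = reference antagonist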
Target sequence (O43613 whole entry, looked up): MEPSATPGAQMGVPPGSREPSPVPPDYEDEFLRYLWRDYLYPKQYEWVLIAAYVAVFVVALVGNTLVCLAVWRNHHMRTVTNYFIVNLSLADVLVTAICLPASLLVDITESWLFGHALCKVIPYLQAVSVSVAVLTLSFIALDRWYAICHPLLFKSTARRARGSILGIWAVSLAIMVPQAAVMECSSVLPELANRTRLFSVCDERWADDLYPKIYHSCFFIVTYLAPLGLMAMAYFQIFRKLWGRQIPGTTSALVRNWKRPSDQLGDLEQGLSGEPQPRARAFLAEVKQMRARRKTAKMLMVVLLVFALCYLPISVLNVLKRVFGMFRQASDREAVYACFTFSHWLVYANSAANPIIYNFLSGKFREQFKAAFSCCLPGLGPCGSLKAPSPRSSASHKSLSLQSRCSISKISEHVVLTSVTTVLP
OX1R antag-2: OX1R (HCRTR1) antagonists, primary screen, fluorescence, CHO/OX1R cells, Fluo-8 calcium, orexin A; Orexin/Hypocretin receptor type 1 (Homo sapiens), O43613; Fluo-8 calcium fluorescence; inhibition, % at 5 µM; hit rate 0.43% among 330,000; AID 434989, 2010;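 active = inhibition above its plate's threshold, mean inhibition of all tested compounds on the plate plus 3 SD, cut at about 37% in these data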;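 also: 0% = orexin A challenge wells and 100% = SB-334867-A antagonist wells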
CHO-K1 Ca PAM: nonselective calcium activators in parental CHO-K1 cells, primary screen, counter-screen for M1 PAM project, cell-based, Fluo-8 calcium fluorescence, full deck, 1536-well | ATP EC20; 0% at ATP EC20, 100% at ATP max | activation, % at 3 µM | hit rate 0.02% among 360,000 | AID 602247, 2012;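 active = activation above the run cutoff, the mean activation of all test compounds plus 3 SD, cut at about 40% in these data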;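 also: peak over basal fluorescence ratio in a 140 s read after ATP addition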
M1 ag parental: counter-screen for M1 agonists: effect in parental CHO-K1 cells. Fluo-8 calcium fluorescence; scaled to maximal ATP response, vehicle zero. activation, % at 3 µM. AID 602248, 2012. hit rate 0.48% among 360,000; in the data active = activation above about 15%;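 also: untransfected CHO-K1 host cells lacking M1 receptor as counterscreen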
* hit, by the source's call; . = no result shown. Hits are enriched below; roughly 2.9% of the tested compounds scored in any of these assays.

SMILES | CHO parental Ca | CHO-K1 Ca antag | OX1R antag-1 | OX1R antag-2 | CHO-K1 Ca PAM | M1 ag parental
O=C(Cn1ccc2cc(S(=O)(=O)N3CCCC3)ccc21)NCCc1ccccc1 | -4.0 | 2.6 | 55.5* | 20.8 | -2.1 | 1.0
COc1ccc(/C=N/Nc2ncccc2[N+](=O)[O-])c(OC)c1 | -13.3 | -9.7 | 49.7* | -7.5 | -3.9 | -1.3
COc1ccc(NC(=O)c2cc(S(=O)(=O)N3CCOCC3)ccc2C)cc1S(=O)(=O)N1CCOCC1 | -16.0 | -2.1 | 3.6 | -12.4 | 3.0 | 1.0
Nc1[nH]c(C(=O)c2ccccc2)c(-c2ccccc2Br)c1C(=O)c1ccccc1 | . | -22.2 | . | . | 42.1* | 1.4
Cc1cc2nc(-c3ccc(F)cc3)c(CC3CCCCC3)n2c(C)c1Br | . | -19.6 | . | . | 16.6 | 0.2
CCN(CC)S(=O)(=O)c1cccc(NC(=O)/C=C/c2cccc([N+](=O)[O-])c2)c1 | 32.4 | 7.8 | 19.4 | 21.8 | -8.8 | 15.6*
CC(=O)Nc1ccc(C(=O)OCC(=O)NCc2ccc(Cl)cc2)cc1 | -11.1 | . | 19.6 | -0.6 | . | .
O=C(c1ccc(CSc2nc3ccncc3[nH]2)cc1)N1CCN(c2cccc(Cl)c2)CC1 | 72.6* | 8.6 | 33.6* | 22.4 | 1.0 | 9.6
Nc1c(C(=O)c2ccccc2)oc2ccc(Br)cc12 | -32.1 | 3.4 | 59.4* | 23.9 | -2.2 | -0.3
CC(OC(=O)CNC(=O)c1ccc(Cl)c(Cl)c1)C(=O)N1CCOCC1 (stereo not drawn) | -11.8 | 7.5 | 19.4 | -11.7 | 14.1 | 1.7
Cn1c(SCc2ccccc2Cl)nnc1-c1cnccn1 | -17.6 | 23.8* | 1.3 | -11.1 | -5.5 | -0.1
O=C1CCCN1CCC(=O)N1CCCC(CO)(Cc2ccccc2)C1 (stereo not drawn) | -7.5 | 0.5 | 1.0 | -7.7 | 26.2 | 0.6
COc1ccc(CN2C(=O)C(Cc3ccccc3)Nc3ncnc(N4CCc5ccccc5C4)c32)cc1 (stereo not drawn) | -23.4 | . | 51.5 | -5.4 | . | .
CN1Cc2sc(NC(=S)NC(=O)c3ccccc3)c(C#N)c2CC1(C)C | 34.0* | . | 25.2 | 40.3* | . | .
CC(C)CN(C(=O)COC(=O)CSc1ccccc1F)c1c(N)n(Cc2ccccc2)c(=O)[nH]c1=O | -26.0 | 60.6* | 7.3 | -20.0 | -6.6 | 0.8
Cc1ccnc(NC(=O)c2cccc(OC(F)F)c2)n1 | -6.2 | -1.7 | 10.6 | -14.5 | -2.8 | 0.2
COc1ccc(CCNC(=O)c2ccccc2C(=O)NCCc2ccc(OC)c(OC)c2)cc1OC | -11.8 | -2.2 | 49.8* | -4.3 | 7.2 | 2.0
CC1=NN(C(N)=S)C(=O)C1N=Nc1ccc(S(N)(=O)=O)cc1 (stereo not drawn) | 8.3 | -10.2 | 16.9 | -10.1 | 11.2 | 0.7
COc1ccc(C2=NN(C(=O)c3ccco3)C(c3cccs3)C2)cc1OC (stereo not drawn) | . | -6.8 | . | . | 6.0 | -1.1
O=C(Nc1nc(-c2cccc([N+](=O)[O-])c2)cs1)c1cccc([N+](=O)[O-])c1C(=O)O | -12.9 | 10.8 | 25.6 | -21.6 | -4.9 | -0.3
O=S1(=O)CC(N2CCCCC2)CN1Cc1cn(Cc2cccc(C(F)(F)F)c2)nn1 (stereo not drawn) | . | 1.2 | . | . | 0.9 | 0.3
Cc1ccc(NC(=O)Nc2nnc([C@H]3C[C@H](O)[C@@H](CO)O3)s2)cc1 | . | -19.0 | . | . | 14.0 | 0.4
Cc1c(C(=O)NN)[nH]c2ccc([N+](=O)[O-])cc12 | -17.7 | 7.7 | 6.7 | 1.7 | -5.1 | 25.8*
COc1ccc(OCC(=O)Nc2ccc(N3CCOCC3)c(Cl)c2)cc1 | 2.2 | -2.8 | 19.4 | -5.3 | 20.2 | 4.2
COc1cc(NC(=O)c2ccccc2)c(OC)cc1NC(=O)CN1CCOCC1 | -22.3 | -0.5 | 8.2 | -38.5 | 13.5 | 0.8
SMILES | CHO parental Ca | CHO-K1 Ca antag | OX1R antag-1 | OX1R antag-2 | CHO-K1 Ca PAM | M1 ag parental
COc1cccc(/C=N/NC(=O)c2c(C)nc3ccc(Cl)cn23)c1O | -2.4 | -12.3 | 19.1 | -20.1 | 11.9 | 2.7
CCc1ccc([C@@H]2CC(=O)[C@@H]3CN(S(=O)(=O)c4ccccc4)[C@H](c4ccc(OC)cc4)C[C@@H]3N2S(=O)(=O)c2ccc(C)cc2)cc1 | . | 22.3 | . | . | 2.0 | 0.3
COc1ccc(C(=O)c2sc(Nc3cccc(OC)c3)c(C(=O)Nc3cccc(C)c3C)c2N)cc1 | 60.0* | 9.6 | 1.1 | 28.9 | 5.8 | 1.1
O=S(=O)(NCc1ccc2c(c1)OCO2)c1ccc2c(c1)oc1ccccc12 | -8.9 | -10.9 | 44.0* | 18.8 | 10.8 | 7.0
CN(CC(=O)Nc1ccccc1Cl)C(=O)COC(=O)c1ccc([N+](=O)[O-])s1 | -0.5 | -18.2 | 43.5* | -10.0 | 10.2 | 1.4
N#CC1=C(SCC(=O)c2ccccc2)NC2=C(C(=O)CCC2)C1c1ccco1 (stereo not drawn) | 0.0 | 31.1* | 21.4 | -15.3 | -5.9 | 1.3
Nc1ncc(Br)cc1S(=O)(=O)NCCC(=O)Nc1cccc(Cl)c1 | -1.5 | -14.2 | 13.1 | 5.5 | 19.7 | 6.6
CN(C(=O)COC(=O)CSc1ccccc1)c1c(N)n(Cc2ccccc2)c(=O)[nH]c1=O | . | 13.9 | . | . | -14.1 | -0.6
c1cncc(-c2nc(N3CCCCCC3)c3ccccc3n2)c1 | -24.0 | -9.7 | 29.6 | -26.3 | 19.0 | 0.8
FC(F)Sc1nc2ccccc2[nH]1 | 1.1 | -7.3 | 3.4 | -7.8 | 16.7 | 1.2
CCN(CC)C1=CC2=CC(=C(C#N)C#N)CCC2CC1 (stereo not drawn) | 99.1* | 67.2* | 28.0 | 106.5* | -14.4 | 99.3*
C=CCN(CC=C)S(=O)(=O)c1ccc(NC(=S)NC(=O)/C=C/c2ccc(C)cc2)cc1 | 35.8* | 10.6 | 16.4 | -7.0 | -10.4 | 0.1
COCCn1c(SCC(=O)N2CCCc3ccccc32)nc2ccccc2c1=O | -9.2 | 0.5 | 53.0* | 2.3 | 9.1 | 2.0
CCOC(=O)c1cc(-c2ccc(F)cc2)n(CC(=O)N2CCCC2)c1C | -29.1 | 3.3 | 18.0 | -32.6 | 11.8 | 15.4*
CN(Cc1ccccc1)C(=O)CSc1nc2ccccc2c(=O)n1Cc1ccco1 | -23.8 | -15.5 | 34.1* | 14.3 | 8.8 | 0.9
Cc1noc(NS(=O)(=O)c2ccc(NC(=O)C(CC(C)C)N3C(=O)c4ccccc4C3=O)cc2)c1C (stereo not drawn) | -12.7 | -11.8 | 7.1 | 2.6 | 29.7 | 0.0
CCn1nc(C(=O)Nc2ccccc2N2CCCC2)c2ccccc2c1=O | -35.7 | 6.8 | 6.5 | -41.6 | -4.5 | 17.0*
O=C(CCN1C(=O)c2ccc([N+](=O)[O-])cc2C1=O)Nc1cccc(O)c1 | 2.7 | -2.1 | 45.6* | 9.7 | 13.2 | 1.5
CSc1ccc(Cl)c(C(=O)NCCOc2cc(C)ccc2C(C)C)c1 | 53.1* | -7.8 | 27.2 | 46.5* | -10.4 | -0.8
COc1ccc(C(=O)NC(=S)NNC(=O)c2ccc(C)cc2)cc1 | 49.2* | 14.5 | 5.3 | 58.7* | -25.5 | 82.0*
CCN1CCN(C(=O)c2cc3cc(F)ccc3[nH]2)CC1 | -6.8 | 33.8* | 5.2 | -14.3 | -28.7 | -0.5

Source: PubChem
